# Data reported in ChEMBL document CHEMBL2385032, “Dual-functional abeo-taxane derivatives destabilizing microtubule equilibrium and inhibiting NF-κB activation” (2013).
# Activity calls are given as the source filed them. The calls are words filed in the database; no cut-off is given here.
# Experiments:
# HEK-293T [1] = assay: Inhibition of TNF-alpha induced NF-kapppaB activation in HEK293T cells at 1.25 uM incubated 1 hr prior to TNF-alpha addition measured after 18 hrs by luciferase reporter gene assay; assay type: cell-based; conditions: Homo sapiens
# Method in brief: (§1)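 HEK 293T cells transiently transfected 12 h with pNFκB-luc and pRL-TK, pretreated 1 h with compound (0.31–2.50 μM) or DMSO, then stimulated with TNF-α 25 ng/mL for 18 h; firefly and Renilla luciferase read by dual-luciferase assay. Data from one of three independent experiments.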
# HEK-293T [2] = assay: Inhibition of TNF-alpha induced NF-kapppaB activation in HEK293T cells at 0.62 uM incubated 1 hr prior to TNF-alpha addition measured after 18 hrs by luciferase reporter gene assay; assay type: cell-based; conditions: Homo sapiens; method in brief: as §1
# HEK-293T [3] = assay: Inhibition of TNF-alpha induced NF-kapppaB activation in HEK293T cells at 0.31 uM incubated 1 hr prior to TNF-alpha addition measured after 18 hrs by luciferase reporter gene assay; assay type: cell-based; conditions: Homo sapiens; method in brief: as §1
# HEK-293T [4] = assay: Inhibition of TNF-alpha induced NF-kapppaB activation in HEK293T cells incubated 1 hr prior to TNF-alpha addition measured after 18 hrs by luciferase reporter gene assay; assay type: cell-based; conditions: Homo sapiens; method in brief: as §1
# HCT-116 [5] = assay: Cell cycle arrest in human HCT116 cells assessed as accumulation at G0/G1 phase at 2 uM after 12 hrs by propidium iodide staining-based FACS analysis (reference value: 54.63 to 55.88 %); assay type: functional
# HCT-116 [6] = assay: Cell cycle arrest in human HCT116 cells assessed as accumulation at G0/G1 phase at 1 uM after 12 hrs by propidium iodide staining-based FACS analysis (reference value: 54.63 to 55.88 %); assay type: functional
# HCT-116 [7] = assay: Cell cycle arrest in human HCT116 cells assessed as accumulation at S phase at 2 uM after 12 hrs by propidium iodide staining-based FACS analysis (reference value: 20.48 to 23.62 %); assay type: functional
# HCT-116 [8] = assay: Cell cycle arrest in human HCT116 cells assessed as accumulation at S phase at 1 uM after 12 hrs by propidium iodide staining-based FACS analysis (reference value: 20.48 to 23.62 %); assay type: functional
# HCT-116 [9] = assay: Cell cycle arrest in human HCT116 cells assessed as accumulation at G2/M phase after 12 hrs by propidium iodide staining-based FACS analysis; assay type: functional
# HCT-116 [10] = assay: Cell cycle arrest in human HCT116 cells assessed as reduction in G0/G1 phase after 12 hrs by propidium iodide staining-based FACS analysis; assay type: functional
# HCT-116 [11] = assay: Cell cycle arrest in human HCT116 cells assessed as accumulation at G2/M phase at 1 uM after 12 hrs by propidium iodide staining-based FACS analysis (reference value: 20.40 to 22.32 %); assay type: functional
# Homo sapiens [12] = species on record: Homo sapiens; assay: Induction of microtubule depolymerization in human PC3 interphase cells at 2 uM after 24 hrs by DAPI staining-based immunofluorescence microscopic analysis; assay type: cell-based
# Method in brief: (§2)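 PC-3 cells grown on chamber slides 36 h, then treated 24 h (test agents 2, 5 or 10 μM; reference agents 200 nM); fixed in 4% paraformaldehyde, permeabilized with 0.5% Triton X-100, stained with anti-α-tubulin monoclonal plus FITC secondary and DAPI for nuclei; spindle and microtubule morphology by fluorescence microscopy.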
# Tubulin (Homo sapiens) = Tubulin (Homo sapiens) (UniProt P68371+Q9H4B7+P0DPH7+P68366+Q13509+Q71U36+P04350+Q3ZCM7+P07437+P68363+Q9BQE3+Q6PEY2+Q13885+Q9BVA1+Q9BUF5); assay: Inhibition of tubulin (unknown origin) polymerization assessed as destabilization of microtubule at 15 uM by fluorescence assay; assay type: protein-complex assay
# Method in brief: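 Cell-free tubulin polymerization kit; tubulin mixed with DMSO control, 500 μM CaCl2, 3 μM paclitaxel or test compounds at 15 or 30 μM; polymerization followed kinetically by fluorescence, excitation 340 nm, emission 420 nm, in a temperature-regulated fluorimeter. Three independent experiments in triplicate.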
# HCT-116 [13] = assay: Induction of apoptosis in human HCT116 cells assessed as late apoptotic cells at 2 uM after 24 hrs by AnnexinV-FITC/PI staining-based flow cytometry (reference value: 2.53 %); assay type: functional
# HCT-116 [14] = assay: Induction of apoptosis in human HCT116 cells assessed as early apoptotic cells at 2 uM after 24 hrs by AnnexinV-FITC/PI staining-based flow cytometry (reference value: 2.17 %); assay type: functional
# HCT-116 [15] = assay: Induction of apoptosis in human HCT116 cells assessed as late apoptotic cells at 1 uM after 24 hrs by AnnexinV-FITC/PI staining-based flow cytometry (reference value: 2.53 %); assay type: functional
# HCT-116 [16] = assay: Induction of apoptosis in human HCT116 cells assessed as early apoptotic cells at 1 uM after 24 hrs by AnnexinV-FITC/PI staining-based flow cytometry (reference value: 2.17 %); assay type: functional
# HCT-116 [17] = assay: Induction of apoptosis in human HCT116 cells at 2 uM after 24 hrs by AnnexinV-FITC/PI staining-based flow cytometry; assay type: functional
# HCT-116 [18] = assay: Induction of apoptosis in human HCT116 cells at 1 uM after 24 hrs by AnnexinV-FITC/PI staining-based flow cytometry; assay type: functional
# HCT-116 [19] = assay: Induction of apoptosis in human HCT116 cells after 24 hrs by AnnexinV-FITC/PI staining-based flow cytometry; assay type: functional, cell-based
# T47D = assay: Cytotoxicity against human T47D cells; assay type: functional
# Method in brief: (§3)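 NCI-60 human tumor cell line screen run by standard NCI protocol: single-dose prescreen at 10 μM, then multi-dose testing of compounds giving over 50% growth inhibition; GI50 = concentration for 50% growth inhibition.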
# DU-145 = assay: Cytotoxicity against human DU145 cells; assay type: functional; method in brief: as §3
# OVCAR-3 = assay: Cytotoxicity against human OVCAR3 cells; assay type: functional; method in brief: as §3
# RXF 393 = assay: Cytotoxicity against human RXF393 cells; assay type: functional; method in brief: as §3
# LOX IMVI = assay: Cytotoxicity against human LOXIMVI cells; assay type: functional
# SNB-19 = assay: Cytotoxicity against human SNB19 cells; assay type: functional; method in brief: as §3
# NCI-H322M = assay: Cytotoxicity against human NCI-H322M cells; assay type: functional; method in brief: as §3
# HCT-116 [20] = assay: Cytotoxicity against human HCT116 cells; assay type: functional; method in brief: as §3
# Homo sapiens [21] = species on record: Homo sapiens; assay: Induction of microtubule depolymerization in human PC3 mitotic cells assessed as abnormal spindles at 2 uM after 24 hrs by DAPI staining-based immunofluorescence microscopic analysis; assay type: cell-based; method in brief: as §2
# MOLT-4 = assay: Cytotoxicity against human MOLT4 cells; assay type: functional; method in brief: as §3
# HEK-293T [22] = assay: Inhibition of TNF-alpha induced NF-kapppaB activation in HEK293T cells at 2.50 uM incubated 1 hr prior to TNF-alpha addition measured after 18 hrs by luciferase reporter gene assay; assay type: cell-based; conditions: Homo sapiens; method in brief: as §1
# Homo sapiens [23] = species on record: Homo sapiens; assay: Induction of microtubule depolymerization in human PC3 interphase cells at 5 uM after 24 hrs by DAPI staining-based immunofluorescence microscopic analysis; assay type: cell-based; method in brief: as §2
# Homo sapiens [24] = species on record: Homo sapiens; assay: Induction of microtubule depolymerization in human PC3 mitotic cells assessed as abnormal spindles at 5 uM after 24 hrs by DAPI staining-based immunofluorescence microscopic analysis; assay type: cell-based; method in brief: as §2
Structure (SMILES),inhibition (HEK-293T [1]) [%],inhibition (HEK-293T [2]) [%],inhibition (HEK-293T [4]),Activity (HCT-116 [5]) [%],Activity (HCT-116 [6]) [%],Activity (HCT-116 [7]) [%],Activity (HCT-116 [8]) [%],Activity (HCT-116 [9]),Activity (HCT-116 [10]),Activity (HCT-116 [11]) [%],inhibition (Tubulin (Homo sapiens)),GI50 (T47D) [µM],GI50 (DU-145) [µM],GI50 (OVCAR-3) [µM],GI50 (RXF 393) [µM],GI50 (LOX IMVI) [µM],GI50 (SNB-19) [µM],GI50 (NCI-H322M) [µM],GI50 (HCT-116 [20]) [µM],GI50 (MOLT-4) [µM],further results
C=C1C(=O)C[C@H](OC(C)=O)[C@@]2(C)[C@@H](OC(C)=O)[C@H](OC(=O)c3ccccc3)C3=C(C)[C@@H](OC(=O)[C@H](O)[C@@H](NC(=O)c4ccccc4)c4ccccc4)C[C@@]3(C(C)(C)O)[C@@H](OC(C)=O)[C@H]12,37,27,Dose-dependent effect,44.75,55.02,18.27,14.39,Dose-dependent effect,Dose-dependent effect,29.81,Active,1.86,1.59,1.72,1.29,1.86,33.7,18.5,1.28,0.65,inhibition (HEK-293T [3]): 14%; Activity (Homo sapiens [12]): Active; Activity (HCT-116 [13]): 14%; Activity (HCT-116 [14]): 5.87%; Activity (HCT-116 [15]): 2.82%; Activity (HCT-116 [16]): 2.11%; Activity (HCT-116 [17]): 20.36%; Activity (HCT-116 [18]): 8.54%; Activity (HCT-116 [19]): Dose-dependent effect; Activity (Homo sapiens [21]): Active
C=C1[C@@H](OC(=O)[C@@H](O)[C@H](NC(=O)OC(C)(C)C)c2ccccc2)C[C@H](OC(C)=O)[C@@]2(C)[C@@H](OC(C)=O)[C@H](OC(=O)c3ccccc3)C3=C(C)[C@@H](O)C[C@@]3(C(C)(C)O)[C@@H](OC(C)=O)[C@H]12,,,,,,,,,,,,> 100,72.4,28.4,26.6,> 100,> 100,> 100,45.2,83.3,
C=C1C(=O)C[C@H](OC(C)=O)[C@@]2(C)[C@@H](OC(C)=O)[C@H](OC(=O)c3ccccc3)C3=C(C)[C@@H](OC(=O)[C@H](O)[C@@H](NC(=O)OC(C)(C)C)c4ccccc4)C[C@@]3(C(C)(C)O)[C@@H](OC(C)=O)[C@H]12,12,9,Dose-dependent effect,50.3,51.25,16.39,20.48,Dose-dependent effect,Dose-dependent effect,26.14,Active,1.88,1.89,1.69,1.33,1.7,27.5,18.8,1.12,,inhibition (HEK-293T [22]): 28%; Activity (Homo sapiens [23]): Active; Activity (Homo sapiens [24]): Active; Activity (HCT-116 [13]): 14.64%; Activity (HCT-116 [14]): 5.72%; Activity (HCT-116 [15]): 5.24%; Activity (HCT-116 [16]): 3.3%; Activity (HCT-116 [17]): 19.87%; Activity (HCT-116 [18]): 4.93%; Activity (HCT-116 [19]): Dose-dependent effect
C=C1C(=O)C=C[C@@]2(C)[C@@H](OC(C)=O)[C@H](OC(=O)c3ccccc3)C3=C(C)[C@@H](OC(=O)[C@H](O)[C@@H](NC(=O)OC(C)(C)C)c4ccccc4)C[C@@]3(C(C)(C)O)[C@@H](OC(C)=O)[C@H]12,,,,,,,,,,,,4.78,6.05,3.19,2.08,2.2,> 100,24.6,1.87,3.78,
